Assay results pooled from the literature.
Lines come from different studies, so protocols differ.
Read-out: cell growth or viability

SMILES	cell line	test	conditions	measurement	result
O=C1CCN(C(=O)Nc2ccc(F)c(Cl)c2)CN1Cc1ccc(F)cc1F	AML12HBV10	MTT	48 h	CC50	> 50 µM
NC(=O)c1ncn([C@@H]2O[C@H](CO)[C@@H](O)[C@H]2O)n1	BHK-21	WST-1	72 h	CC50	> 100 µM
O=S(=O)(NNc1nnc(Cl)c2ccccc12)c1ccc(F)cc1	Vero	MTT	500 µg/mL	viability	4.75%
C=C1[C@@H]2[C@H]3OC(=O)C(=C)[C@@H]3CCC(=C)[C@@H]2C[C@@H]1OC(C)=O	CHO-K1	MTT	72 h	CC50	6.9 µM
CCNc1nc(Nc2ccc(F)c(Cl)c2)c2ccccc2n1	Vero	MTT	125 µg/mL	viability	52.9%
Cn1cnc2c1c(=O)n(CC(=O)Nc1c(Cl)cccc1Cl)c(=O)n2C	Vero	MTT	250 µg/mL	viability	70.7%
C=C1CC[C@@H](O)[C@]2(C)CC[C@H]3C(=C)C(=O)O[C@@H]3[C@@H]12	CHO-K1	MTT	72 h	CC50	31.3 µM
COC(=O)c1[nH]c(C(=O)OC)c(-c2c[nH]c3ccc(Cl)cc23)c1-c1c[nH]c2ccc(Cl)cc12	RAW264.7	resazurin	72 h	CC50	> 10 µM
COc1ccc2c(Cc3ccccc3F)c3[n+](cc2c1OC)CCc1cc2c(cc1-3)OCO2	L929	CCK-8	24 h	IC50	19.9 µM
